# Measured values taken from ChEMBL document CHEMBL5058577, “EUbOPEN Chemogenomics Library 2 (Multiplex)” (2022).
# System: HEK-293T
# Assay: Multiplex assay against HEK293T
# Format: toxicity, cell-based
# Conditions: human
# Outline: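 Per cents of healthy-nucleus cells form the tubulin, mitochondrial-mass and membrane-permeability phenotype values. Live cells were stained at seeding with Hoechst33342, BioTracker Green Microtubule Cytoskeleton Dye, MitoTracker Red and Annexin V Alexa Fluor 680. After compound addition they were imaged on a CQ1 microscope at 37°C and 5% CO2, and CellPathfinder machine-learning gating split them into Hoechst high-intensity objects or normal cells, normal cells into healthy, pyknosed or fragmented nuclei, and pyknosed cells into mitotic or apoptotic.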
# [1] = 12 h, 1 µM, compound concentration 1 uM, replicate 1
# [2] = 12 h, 1 µM, compound concentration 1 uM, replicate 2
# [3] = 12 h, 10 µM, compound concentration 10 uM, replicate 1
# [4] = 12 h, 10 µM, compound concentration 10 uM, replicate 2
# [5] = 24 h, 1 µM, compound concentration 1 uM, replicate 1
# [6] = 24 h, 1 µM, compound concentration 1 uM, replicate 2
# [7] = 24 h, 10 µM, compound concentration 10 uM, replicate 1
# [8] = 24 h, 10 µM, compound concentration 10 uM, replicate 2
# [9] = 48 h, 1 µM, compound concentration 1 uM, replicate 1
# [10] = 48 h, 1 µM, compound concentration 1 uM, replicate 2
# [11] = 48 h, 10 µM, compound concentration 10 uM, replicate 1
# [12] = 48 h, 10 µM, compound concentration 10 uM, replicate 2
compound,measurement,setting,value
O=C(O)Cc1ccccc1Nc1c(Cl)cccc1Cl [DICLOFENAC],Population Apoptotic (%),[1],36%
same,Population Fragmented Nuclei (%),[1],7%
same,Population Healthy Nuclei (%),[1],77%
same,Population Hoechst High Intensity Objects (%),[1],5%
same,Population Membrane Permeable-Phenotype (%),[1],0%
same,Population Mitochondria Different-Phenotype (%),[1],53%
same,Population Mitotic Cells (%),[1],63%
same,Population Normal (%),[1],94%
same,Population Pyknosed Nuclei (%),[1],14%
same,Population Tubulin-Different-Phenotype (%),[1],32%
same,Total Cell Count,[1],376
same,Population Apoptotic (%),[2],52%
same,Population Healthy Nuclei (%),[2],79%
same,Population Hoechst High Intensity Objects (%),[2],10%
same,Population Mitochondria Different-Phenotype (%),[2],61%
same,Population Mitotic Cells (%),[2],47%
same,Population Normal (%),[2],89%
same,Population Pyknosed Nuclei (%),[2],13%
same,Population Tubulin-Different-Phenotype (%),[2],23%
same,Total Cell Count,[2],324
same,Population Apoptotic (%),[3],30%
same,Population Fragmented Nuclei (%),[3],7%
same,Population Healthy Nuclei (%),[3],77%
same,Population Hoechst High Intensity Objects (%),[3],6%
same,Population Membrane Permeable-Phenotype (%),[3],0%
same,Population Mitochondria Different-Phenotype (%),[3],45%
same,Population Mitotic Cells (%),[3],69%
same,Population Normal (%),[3],93%
same,Population Pyknosed Nuclei (%),[3],14%
same,Population Tubulin-Different-Phenotype (%),[3],35%
same,Total Cell Count,[3],480
same,Population Apoptotic (%),[4],57%
same,Population Healthy Nuclei (%),[4],75%
same,Population Hoechst High Intensity Objects (%),[4],14%
same,Population Mitochondria Different-Phenotype (%),[4],68%
same,Population Mitotic Cells (%),[4],42%
same,Population Normal (%),[4],85%
same,Population Pyknosed Nuclei (%),[4],17%
same,Total Cell Count,[4],370
same,Population Apoptotic (%),[5],30%
same,Population Fragmented Nuclei (%),[5],7%
same,Population Healthy Nuclei (%),[5],76%
same,Population Hoechst High Intensity Objects (%),[5],3%
same,Population Membrane Permeable-Phenotype (%),[5],0%
same,Population Mitochondria Different-Phenotype (%),[5],44%
same,Population Mitotic Cells (%),[5],69%
same,Population Normal (%),[5],96%
same,Population Pyknosed Nuclei (%),[5],15%
same,Population Tubulin-Different-Phenotype (%),[5],24%
same,Total Cell Count,[5],456
same,Population Apoptotic (%),[6],45%
same,Population Fragmented Nuclei (%),[6],6%
same,Population Healthy Nuclei (%),[6],78%
same,Population Hoechst High Intensity Objects (%),[6],10%
same,Population Mitochondria Different-Phenotype (%),[6],37%
same,Population Mitotic Cells (%),[6],54%
same,Population Normal (%),[6],89%
same,Population Pyknosed Nuclei (%),[6],14%
same,Population Tubulin-Different-Phenotype (%),[6],9%
same,Total Cell Count,[6],418
same,Population Apoptotic (%),[7],25%
same,Population Fragmented Nuclei (%),[7],10%
same,Population Healthy Nuclei (%),[7],77%
same,Population Hoechst High Intensity Objects (%),[7],4%
same,Population Membrane Permeable-Phenotype (%),[7],0%
same,Population Mitochondria Different-Phenotype (%),[7],29%
same,Population Mitotic Cells (%),[7],74%
same,Population Normal (%),[7],95%
same,Population Pyknosed Nuclei (%),[7],12%
same,Population Tubulin-Different-Phenotype (%),[7],29%
same,Total Cell Count,[7],650
same,Population Apoptotic (%),[8],49%
same,Population Healthy Nuclei (%),[8],75%
same,Population Hoechst High Intensity Objects (%),[8],9%
same,Population Mitochondria Different-Phenotype (%),[8],50%
same,Population Mitotic Cells (%),[8],50%
same,Population Normal (%),[8],90%
same,Population Pyknosed Nuclei (%),[8],14%
same,Population Tubulin-Different-Phenotype (%),[8],26%
same,Total Cell Count,[8],462
same,Population Apoptotic (%),[9],23%
same,Population Fragmented Nuclei (%),[9],11%
same,Population Healthy Nuclei (%),[9],82%
same,Population Hoechst High Intensity Objects (%),[9],2%
same,Population Membrane Permeable-Phenotype (%),[9],1%
same,Population Mitochondria Different-Phenotype (%),[9],22%
same,Population Mitotic Cells (%),[9],76%
same,Population Normal (%),[9],97%
same,Population Pyknosed Nuclei (%),[9],6%
same,Population Tubulin-Different-Phenotype (%),[9],15%
same,Total Cell Count,[9],730
same,Population Apoptotic (%),[10],33%
same,Population Fragmented Nuclei (%),[10],15%
same,Population Healthy Nuclei (%),[10],79%
same,Population Mitochondria Different-Phenotype (%),[10],16%
same,Population Mitotic Cells (%),[10],66%
same,Population Pyknosed Nuclei (%),[10],4%
same,Population Tubulin-Different-Phenotype (%),[10],10%
same,Total Cell Count,[10],697
same,Population Apoptotic (%),[11],36%
same,Population Fragmented Nuclei (%),[11],12%
same,Population Healthy Nuclei (%),[11],80%
same,Population Hoechst High Intensity Objects (%),[11],3%
same,Population Membrane Permeable-Phenotype (%),[11],1%
same,Population Mitochondria Different-Phenotype (%),[11],17%
same,Population Mitotic Cells (%),[11],63%
same,Population Normal (%),[11],96%
same,Population Pyknosed Nuclei (%),[11],7%
same,Population Tubulin-Different-Phenotype (%),[11],18%
same,Total Cell Count,[11],883
same,Population Fragmented Nuclei (%),[12],16%
same,Population Healthy Nuclei (%),[12],75%
same,Population Hoechst High Intensity Objects (%),[12],4%
same,Population Membrane Permeable-Phenotype (%),[12],0%
same,Population Mitochondria Different-Phenotype (%),[12],36%
same,Population Normal (%),[12],95%
same,Population Tubulin-Different-Phenotype (%),[12],17%
same,Total Cell Count,[12],649
